Calls of active or inactive are those of the source.
Columns and labels:
Fibroblast [1] = test: Induction of shape change of actin cytoskeleton in human diabetic primary fibroblasts at 10 nM after 2 hrs by rhodamine phalloidin-staining based fluorescence microscopic analysis; assay type: functional
Fibroblast [2] = test: Induction of shape change of actin cytoskeleton in human non-diabetic primary fibroblasts at 10 nM after 2 hrs by rhodamine phalloidin-staining based fluorescence microscopic analysis; assay type: functional
Keratinocyte = test: Effect on actin cytoskeleton in human diabetic primary keratinocytes assessed as formation of cellular protrusions at 10 nM after 2 hrs by rhodamine phalloidin-staining based fluorescence microscopic analysis; assay type: functional
Method in brief: (§1)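 Subconfluent cells on glass coverslips, collagen type I coated for fibroblasts; keratinocytes starved 2 days before stimulation. Exposure 2 h, then rhodamine-phalloidin staining (1:25 in PBS) and fluorescence microscopy. Controls were DMSO as solvent and PDGF (fibroblasts) or CNF1 (keratinocytes). Where used, p38-MAPK inhibitor LN 950 (100 nM) was added 30 min beforehand.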

Fibroblast [3] = test: Effect on actin cytoskeleton in human diabetic primary fibroblasts assessed as formation of thin elongated cellular body at 10 nM after 2 hrs by rhodamine phalloidin-staining based fluorescence microscopic analysis; assay type: functional; method in brief: as §1
Fibroblast [4] = test: Effect on actin cytoskeleton in human non-diabetic primary fibroblasts assessed as formation of thin elongated cellular body at 10 nM after 2 hrs by rhodamine phalloidin-staining based fluorescence microscopic analysis; assay type: functional; method in brief: as §1
Fibroblast [5] = test: Effect on actin cytoskeleton in human non-diabetic primary fibroblasts assessed as formation of thin elongated cellular body at 10 nM after 2 hrs in presence of p-38 MAPK inhibitor LN 950 by rhodamine phalloidin-staining based fluorescence microscopic analysis; assay type: functional; method in brief: as §1
[6] = target: Transforming protein RhoA (Homo sapiens) (UniProt P61586); test: Activation of RhoA in human diabetic primary keratinocytes at 10 nM after 3 hrs by immunoblot method
Method in brief: (§2)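 Keratinocytes from a diabetic adult donor; incubation 3 h for RhoA, 20 min for Cdc42 and Rac1. Lysates made in glycerol/Tris pH 7.4/NaCl/NP-40/MgCl2/PMSF buffer, spun at 4 °C. Active GTP-bound form pulled down on glutathione-sepharose with GST-Rhotekin (RhoA) or GST-PAK (Cdc42, Rac1) for 1 h at 4 °C. Total and pulled-down protein read by immunoblot with ECL; n = 3.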

[7] = target: Cell division control protein 42 homolog (Homo sapiens) (UniProt P60953); test: Activation of Cdc42 in human diabetic primary keratinocytes at 10 nM after 20 mins by immunoblot method; method in brief: as §2
[8] = target: Ras-related C3 botulinum toxin substrate 1 (Homo sapiens) (UniProt P63000); test: Activation of Rac1 in human diabetic primary keratinocytes at 10 nM after 20 mins by immunoblot method
Method in brief: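 Primary keratinocytes from a diabetic adult donor (NHK-d), exposed 20 min. Lysed in glycerol/Tris pH 7.4/NaCl/NP-40/MgCl2/PMSF buffer and cleared at 4 °C. Supernatant incubated 1 h at 4 °C with glutathione-sepharose beads carrying GST-PAK to pull down active GTP-bound Rac1. Blotted on a 13% gel, probed with anti-Rac1 (1:2.000) and detected by ECL; total Rac1 also measured. CNF1 (2 nM) positive control, n = 3.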

Measured: Activity

Sequence of Transforming protein RhoA (Homo sapiens) (P61586 whole entry): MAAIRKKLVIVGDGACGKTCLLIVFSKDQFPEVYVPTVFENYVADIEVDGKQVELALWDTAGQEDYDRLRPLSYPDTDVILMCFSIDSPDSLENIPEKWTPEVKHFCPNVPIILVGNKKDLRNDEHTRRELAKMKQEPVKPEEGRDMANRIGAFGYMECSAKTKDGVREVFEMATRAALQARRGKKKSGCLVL
Sequence of Cell division control protein 42 homolog (Homo sapiens) (P60953 whole entry, looked up): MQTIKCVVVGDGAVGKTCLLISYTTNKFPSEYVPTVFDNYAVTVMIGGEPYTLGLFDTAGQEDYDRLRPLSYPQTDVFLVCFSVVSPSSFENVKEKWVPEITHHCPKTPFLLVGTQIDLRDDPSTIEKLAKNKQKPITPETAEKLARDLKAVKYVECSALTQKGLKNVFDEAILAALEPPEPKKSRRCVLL

C=C(C)[C@@H]1CC[C@]2(C(=O)O)CC[C@]3(C)[C@H](CC[C@@H]4[C@@]5(C)CC[C@H](O)C(C)(C)[C@@H]5CC[C@]43C)[C@@H]12
active: Fibroblast [1] | Fibroblast [2]

C=C(C)[C@@H]1CC[C@]2(C)CC[C@]3(C)[C@H](CC[C@@H]4[C@@]5(C)CC[C@H](O)C(C)(C)[C@@H]5CC[C@]43C)[C@@H]12
not listed: Fibroblast [1] | Fibroblast [2]
active: all other assays above

Source: ChEMBL document CHEMBL3853270, “Influence of Birch Bark Triterpenes on Keratinocytes and Fibroblasts from Diabetic and Nondiabetic Donors” (2016)
